In PubChem BioAssay AID624466 (The Scripps Research Institute Molecular Screening Center, 2012):
About 5,400 (1.5%) of roughly 360,000 compounds were called active. Only a selection was taken, and actives are over-represented in it overall. Values without a mark were called inactive.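 How the source made its calls: active means inhibition above a per-plate cutoff, the mean inhibition of test compounds on that plate plus 3 SD (cut at about 49% in these data); inactive means the rest.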

What follows are compounds tested against Trace amine-associated receptor 1 (Homo sapiens) (UniProt Q96RJ0) (assay: blockers of beta-PEA-driven TAAR1 calcium signal – Fluo-8 calcium fluorescence, CHO RD-HGA16 cells, primary screen (AID 624466;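 further: 0% = DMSO plus EC80 beta-PEA response and 100% = DMSO alone without agonist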)). Conditions: CHO RD-HGA16 TAAR1, Fluo-8 calcium fluorescence, antagonist; at 3 µM; active compounds read high.
Trace amine-associated receptor 1 (Homo sapiens), sequence (Q96RJ0 whole entry, looked up): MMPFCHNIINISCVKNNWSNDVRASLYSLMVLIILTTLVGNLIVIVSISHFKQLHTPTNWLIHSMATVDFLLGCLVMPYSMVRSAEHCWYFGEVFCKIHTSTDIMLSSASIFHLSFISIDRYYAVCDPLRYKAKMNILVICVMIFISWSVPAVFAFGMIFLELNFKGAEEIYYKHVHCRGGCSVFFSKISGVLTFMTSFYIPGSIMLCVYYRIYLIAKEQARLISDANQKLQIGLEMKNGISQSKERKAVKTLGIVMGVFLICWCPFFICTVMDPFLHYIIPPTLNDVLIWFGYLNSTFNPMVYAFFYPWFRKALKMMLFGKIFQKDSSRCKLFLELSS
Procedure, shortened: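 Test system: CHO RD-HGA16 cells bearing hTAAR1 | Reagent: β-PEA, EC80 | Compound dosing: 3 µM, single point | Schedule: Dye loading 75 min at 37 °C, then 30 min room temperature | Signal: Calcium fluorescence with Fluo-8 | Evaluation: Percent inhibition of PEA-evoked calcium signal, max/basal emission ratio | Control set: DMSO-only wells and EC80 β-PEA-stimulated wells | Repeats: Singlicate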
`O=C(CSc1nc2ccccc2c(=O)n1CCCO)N1CCc2ccccc21` was tested, and the inhibition was -4.55%. With `Cc1cc(OC(=O)NCCc2ccc(F)cc2)ccc1F` the inhibition was -10.5%. Compound `Cc1ccc(CN(CC(=O)NC2CCCCC2)C(=O)c2csnn2)cc1` has an inhibition of 10.9%. Compound `CCCCOCCCNC(=O)C[C@@H]1C[C@@]2(C(=O)OCC)CCCC=C2N(CCC2=CCCCC2)C1=O` has an inhibition of -7.17%. Work on `COc1ccc(NC(=O)CCS(=O)(=O)c2cc3c(cc2Cl)NC(=O)CO3)cc1OC` yielded an inhibition of -9.29%. Compound `CC[C@@H]1CC2=C(C(=O)OC(C)(C)O2)[C@@H](CC)O1` has an inhibition of 7.78%. For `CCN(CC(=O)NCc1ccco1)S(=O)(=O)c1ccc(F)cc1`, the inhibition was -11.9%. In the case of `COc1cc(OC)c(-n2cc(-c3ccc(Cl)cc3)[nH]c2=O)cc1Cl`, the inhibition was 85.5% (active). `CC/C(=N/Nc1ccccc1)c1cnnc(SC)n1` was tested, and the inhibition was 74.9% (active). In the case of `Cc1ccccc1C(=O)N[C@H](C(=O)N1CCC[C@H]1C(=O)NCc1ccccc1)C(C)C`, the inhibition was 14.4%. Work on `Cc1cccc(NC(=O)c2ccc(S(=O)(=O)N(C)c3ccccc3)cc2)n1` yielded an inhibition of 27.4%. With `CN(Cc1ccccc1)C(=O)[C@@H]1CCCN1C(=O)[C@@H]1CCCN1C(=O)c1c(F)cccc1F` the inhibition was -1.21%. `CC1(C)OC(=O)C2=C(CC(CCc3ccccc3)OC2c2ccc(Cl)cc2)O1` (centres undefined) was tested, and the inhibition was 18.9%. `CC(C)(C)C(c1nc2ccccc2[nH]1)n1c(Cc2csc3ccccc23)nc2ccccc21` (centres undefined) was tested, and the inhibition was 11.6%. In the case of `O=C(Nc1ccc(CSc2ccccc2)cc1)c1ccc(CN2CCOCC2)cc1`, the inhibition was 29.6%. In the case of `CNC(=O)CSc1nnc(CCc2ccccc2)n1-c1ccccc1`, the inhibition was 10.8%. `CC(C)C[C@H](NC(=O)CC1CCCC1)C(=O)N1CCC[C@H]1C(=O)NCc1ccccc1` gave an inhibition of -24.5%. For `O=C(Nc1cc(Br)ccc1F)c1nc[nH]c1C(=O)NCc1ccccc1`, the inhibition was -18.3%. Compound `CCN1C(=O)N[C@@H]2C[C@H](C(=O)N3CCCC3)[C@H](C)[C@H](c3ccccc3)C[C@@H]21` has an inhibition of 6%. In the case of `O=C(O)c1ccc(S(=O)(=O)c2ccccc2)s1`, the inhibition was 7.73%. For `CCN(CC)c1ccc(NC(=O)c2ccc(Cl)nc2)cc1`, the inhibition was 6.5%. `O=C(COC(=O)C1CCCCC1)Nc1ccc([N+](=O)[O-])cc1` showed an inhibition of 35.5%. With `NC(=O)c1oc2ccccc2c1NC(=O)Cc1ccccc1` the inhibition was 7.4%. In the case of `CCC(C)(C)NC(=O)c1cc([N+](=O)[O-])ccc1N1CCCCC1`, the inhibition was -10.4%. `COC(=O)c1cc(OC)c(OC)cc1NC(=O)CSc1ccc(C)cc1` showed an inhibition of -0.75%. Work on `COc1ccc(NC(=O)[C@H](NC(=O)[C@@H]2Cc3ccccc3CN2)c2ccccc2)cc1` yielded an inhibition of -18%. For `CN(C(=O)CN(CCO)CC(=O)N(C)C(C)(C)Cc1ccccc1)C(C)(C)Cc1ccccc1`, the inhibition was 86.5% (active). Work on `Cc1nc(SCC(=O)c2ccccc2)c([N+](=O)[O-])[nH]1` yielded an inhibition of 8.14%. `C=CCC[C@@H](Cc1ccc(F)cc1)C(=O)O[C@H](CNC(=O)[C@H](CC=C)CC(=O)N(CCO)Cc1ccccc1)c1ccccc1` was tested, and the inhibition was 75.5% (active). `COc1ccc(-c2cc(C(=O)Nc3ccccc3O)c3ccccc3n2)cc1` was tested, and the inhibition was 86.9% (active). For `CCCCCCCCN1C(=O)[C@@H](CC(=O)NCc2ccc(C)o2)C[C@@]2(C(=O)OC)C1=C[C@H](C(C)(C)C)O[C@@H]2C`, the inhibition was -36.1%. With `O=C(CSc1nc(-c2ccco2)cc(C(F)(F)F)n1)NCc1cccs1` the inhibition was 58.2% (active). Compound `CCCCOCC1CN(CCCC)S(=O)(=O)c2c(Oc3ccc(F)cc3)cccc2O1` (centres undefined) has an inhibition of 30.2%. `CCCCNC(=O)OC1CC2CC1[C@H]1CCCCN1C2=O` (some centres undefined) showed an inhibition of -1.17%. Work on `CCc1ccc(S(=O)(=O)Nc2cc3c(cc2N2CCCCC2)n(C)c(=O)c(=O)n3C)cc1` yielded an inhibition of -20.8%. Work on `O=C(CCN1CCN(c2ccccc2)CC1)NNC(=S)Nc1ccccc1` yielded an inhibition of -13.7%. Compound `CCOc1ccc(CNC(=O)CCC(=O)N2CCSc3ccccc32)cc1` has an inhibition of -0.53%. With `CCOc1ccc(N2CC(C(=O)N/N=C/c3sccc3C)CC2=O)cc1` (centres undefined) the inhibition was 105% (active). With `Cc1cccc(NC(=O)CN2CCN(CC(=O)NCC3(N4CCCCC4)CCCCC3)CC2)c1C` the inhibition was -28.3%. Work on `COc1ccc(/C=C/C(=O)c2c(O)cc(OC)cc2OC)cc1` yielded an inhibition of 1.09%. With `COc1ccc(CCNC(=O)C(=O)NCC2OCCN2S(=O)(=O)c2ccc(OC)c(C)c2)cc1` (centres undefined) the inhibition was 53.6% (active). With `CC(=NNC(N)=O)c1ccc(Cl)c(-n2cccc2)c1` the inhibition was -7.84%. In the case of `Cc1ccc(C(=O)NCC(=O)OCc2nnc(-c3ccccc3)o2)cc1`, the inhibition was -15.8%. Work on `COCc1cc(=O)[nH]c(SC)n1` yielded an inhibition of -6.85%. In the case of `COc1cc(/C=C2/C(=O)ON=C2C)ccc1OCc1ccccc1F`, the inhibition was 51.4% (active). `Cc1ccc(C)c(S(=O)(=O)n2cnc3ccccc32)c1` showed an inhibition of -29.5%. Work on `COc1ccc2c(c1)C(SCC(=O)NCc1ccccc1)CC(C)(C)O2` (centres undefined) yielded an inhibition of 13%. In the case of `CCCCNC(=O)CCn1nc(-c2ccc(Cl)cc2)ccc1=O`, the inhibition was -14.1%. In the case of `COc1ccc(C2CC(=O)Oc3ccc(C(C)(C)C)cc32)cc1` (centres undefined), the inhibition was 52.5% (active). `Cc1ccccc1NC(=O)Cc1nc(COC(=O)c2cccnc2Cl)cs1` was tested, and the inhibition was 10.4%. `Cc1ccc(C)c(S(=O)(=O)N2CCN(CC(=O)Nc3ccc([N+](=O)[O-])cc3)CC2)c1` gave an inhibition of 28.5%. `CCN(CC)C(=O)CCC(=O)Nc1ccc(C(=O)OC)cc1` gave an inhibition of -5.5%. `O=C(Cc1c[nH]c2ccccc12)N/N=C/c1cccc(F)c1` was tested, and the inhibition was 15.8%. For `O=C(COC(=O)c1c2c(nc3ccccc13)CCCC2)c1ccc(Br)s1`, the inhibition was 49% (active).
